Source: ChEMBL document CHEMBL1145831 (J Med Chem, 2003)

Key:
Mus musculus [1] = test: In vivo antitumor activity against murine pancreatic adenocarcinoma and measured as % weight loss on a schedule of 3,5 days and at a total dose of 1 mg/kg; type: functional
How it was run: (§1)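 Mice bearing drug-sensitive murine pancreatic adenocarcinoma Panc-03 were dosed on the listed days at the listed total doses. Dosing solutions were made in water from stock solutions and injected within 20 min. Chlorohydrin solutions were acidified with 0.05% citric acid. Tolerance was recorded as body weight loss and number of deaths.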

Mus musculus [2] = test: In vivo antitumor activity against murine pancreatic adenocarcinoma and measured as number of deaths on a schedule of 3 days and at a total dose of 2 mg/kg; type: ADME, organism-based; set-up: dose 2 mg/kg; details: 72 h; how it was run: as §1
Mus musculus [3] = test: In vivo antitumor activity against murine pancreatic adenocarcinoma and measured as % weight loss on a schedule of 3,5 days and at a total dose of 1.6 mg/kg; type: functional; how it was run: as §1
Mus musculus [4] = test: In vivo antitumor activity against murine pancreatic adenocarcinoma and measured as number of deaths on a schedule of 3,5 days and at a total dose of 1 mg/kg; type: ADME, organism-based; set-up: dose 1 mg/kg; details: 120 h; how it was run: as §1
Mus musculus [5] = test: Ratio of the median tumor weight in the treatment group over the median tumor weight in the control group on a schedule of 3,5 days and at a total dose of 1.6 mg/kg; type: functional
How it was run: (§2)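 Panc-03 murine pancreatic adenocarcinoma in mice, with injectable solutions prepared in water from stock and given within 20 min; chlorohydrins were acidified with 0.05% citric acid. %T/C is median tumor weight of the treated group over that of the control group × 100, calculated when control median tumor weight reaches 1 g. T/C ≤ 42% is taken as significant activity.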

Mus musculus [6] = test: Ratio of the median tumor weight in the treatment group over the median tumor weight in the control group on a schedule of 3 days and at a total dose of 2 mg/kg; type: functional; how it was run: as §2
Mus musculus [7] = test: In vivo antitumor activity against murine pancreatic adenocarcinoma and measured as % weight loss on a schedule of 3 days and at a total dose of 2 mg/kg; type: functional; how it was run: as §1
Mus musculus [8] = test: In vivo antitumor activity against murine pancreatic adenocarcinoma and measured as number of deaths on a schedule of 3,5 days and at a total dose of 1.6 mg/kg; type: ADME, organism-based; set-up: dose 1.6 mg/kg; details: 120 h; how it was run: as §1
Mus musculus [9] = test: Ratio of the median tumor weight in the treatment group over the median tumor weight in the control group on a schedule of 3,5 days and at a total dose of 1 mg/kg; type: functional; how it was run: as §2
CCRF-CEM = test: In vitro growth inhibitory activity in the human CCRF-CEM leukemia cell line.; type: functional, cell-based
How it was run: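 CCRF-CEM human leukemia cells in log phase, 4.8 × 10⁴ cells per 2 mL well. Medium was RPMI-1640 with 10% dialyzed FBS and 25 mM HEPES. Compounds were serially diluted 1:3 in DMSO and added to duplicate wells, with DMSO-only controls, at 0.5% final DMSO. Cells were exposed 72 h at 37 °C in humidified 5% CO₂, then counted. IC50 in nM.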

Mus musculus [10] = test: In vivo antitumor activity against murine pancreatic adenocarcinoma and measured as % weight loss on a schedule of 1-6 days and at a total dose of 162 mg/kg; type: functional; how it was run: as §1
Mus musculus [11] = test: In vivo antitumor activity against murine pancreatic adenocarcinoma and measured as number of deaths on a schedule of 1-6 days and at a total dose of 162 mg/kg; type: ADME, organism-based; set-up: dose 162 mg/kg; how it was run: as §1
Mus musculus [12] = test: In vivo antitumor activity against murine pancreatic adenocarcinoma and measured as % weight loss on a schedule of 1-6 days and at a total dose of 72 mg/kg; type: functional; how it was run: as §1
Mus musculus [13] = test: Ratio of the median tumor weight in the treatment group over the median tumor weight in the control group on a schedule of 1-6 days and at a total dose of 162 mg/kg; type: functional; how it was run: as §2
Mus musculus [14] = test: Ratio of the median tumor weight in the treatment group over the median tumor weight in the control group on a schedule of 1-6 days and at a total dose of 72 mg/kg; type: functional; how it was run: as §2
Mus musculus [15] = test: In vivo antitumor activity against murine pancreatic adenocarcinoma and measured as number of deaths on a schedule of 1-6 days and at a total dose of 72 mg/kg; type: ADME, organism-based; set-up: dose 72 mg/kg; how it was run: as §1
Mus musculus [16] = test: Ratio of the median tumor weight in the treatment group over the median tumor weight in the control group on a schedule of 3,5,7 days and at a total dose of 18 mg/kg; type: functional
How it was run: (§3)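 Mice bearing the drug-sensitive murine pancreatic adenocarcinoma Panc-03. Dosing solutions were made in water from stock solutions and injected within 20 min of preparation; chlorohydrins were acidified with 0.05% citric acid. T/C (%) = median tumor weight of the treated group ÷ median tumor weight of controls × 100, calculated when control median tumor weight reached 1 g.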

Mus musculus [17] = test: In vivo antitumor activity against murine pancreatic adenocarcinoma and measured as % weight loss on a schedule of 3,5,7 days and at a total dose of 18 mg/kg; type: functional
How it was run: (§4)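 Body weight loss was tracked in mice implanted with the Panc-03 murine pancreatic adenocarcinoma. Injections were given within 20 min of aqueous preparation from stock solutions, with chlorohydrins acidified using 0.05% citric acid.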

Mus musculus [18] = test: Ratio of the median tumor weight in the treatment group over the median tumor weight in the control group on a schedule of 3,5,7 days and at a total dose of 36 mg/kg; type: functional; how it was run: as §3
Mus musculus [19] = test: In vivo antitumor activity against murine pancreatic adenocarcinoma and measured as number of deaths on a schedule of 3,5,7 days and at a total dose of 18 mg/kg; type: ADME, organism-based; set-up: dose 18 mg/kg; details: 168 h; how it was run: as §1
Mus musculus [20] = test: In vivo antitumor activity against murine pancreatic adenocarcinoma and measured as % weight loss 3,5,7 days and at a total dose of 9 mg/kg; type: functional; how it was run: as §4
Mus musculus [21] = test: In vivo antitumor activity against murine pancreatic adenocarcinoma and measured as % weight loss on a schedule of 3,5,7 days and at a total dose of 36 mg/kg; type: functional; how it was run: as §4
Mus musculus [22] = test: In vivo antitumor activity against murine pancreatic adenocarcinoma and measured as number of deaths on a schedule of 3,5,7 days and at a total dose of 9 mg/kg; type: ADME, organism-based; set-up: dose 9 mg/kg; details: 168 h; how it was run: as §1
Mus musculus [23] = test: In vivo antitumor activity against murine pancreatic adenocarcinoma and measured as number of deaths on a schedule of 3,5,7 days and at a total dose of 36 mg/kg; type: ADME, organism-based; set-up: dose 36 mg/kg; details: 168 h; how it was run: as §1
Mus musculus [24] = test: Ratio of the median tumor weight in the treatment group over the median tumor weight in the control group on a schedule of 3,5,7 days and at a total dose of 9 mg/kg; type: functional; how it was run: as §3
Mus musculus [25] = test: In vivo antitumor activity against murine pancreatic adenocarcinoma and measured as number of deaths on a schedule of 5-10 day and at a total dose of 270 mg/kg; type: ADME, organism-based; set-up: dose 270 mg/kg; how it was run: as §1
Mus musculus [26] = test: In vivo antitumor activity against murine pancreatic adenocarcinoma and measured as % weight loss on a schedule of 5-10 day and at a total dose of 210 mg/kg; type: functional; how it was run: as §1
Mus musculus [27] = test: In vivo antitumor activity against murine pancreatic adenocarcinoma and measured as % weight loss on a schedule of 5-10 day and at a total dose of 270 mg/kg; type: functional; how it was run: as §1
Mus musculus [28] = test: Ratio of the median tumor weight in the treatment group over the median tumor weight in the control group on a schedule of 5-10 day and at a total dose of 210 mg/kg; type: functional; how it was run: as §2
Mus musculus [29] = test: In vivo antitumor activity against murine pancreatic adenocarcinoma and measured as % weight loss on a schedule of 5-10 day and at a total dose of 402 mg/kg; type: functional; how it was run: as §1
Mus musculus [30] = test: Ratio of the median tumor weight in the treatment group over the median tumor weight in the control group on a schedule of 5-10 day and at a total dose of 402 mg/kg; type: functional
How it was run: (§5)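 Murine pancreatic adenocarcinoma Panc-03 tumors in mice. T/C is the median tumor weight of the treated group over that of controls, ×100, taken when control median tumor weight reaches 1 g. T/C ≤42% counts as significant antitumor activity. Dosing solutions were prepared aqueous from stock solutions and injected within 20 min.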

Mus musculus [31] = test: In vivo antitumor activity against murine pancreatic adenocarcinoma and measured as number of deaths on a schedule of 5-10 day and at a total dose of 402 mg/kg; type: ADME, organism-based; set-up: dose 402 mg/kg; how it was run: as §1
Mus musculus [32] = test: In vivo antitumor activity against murine pancreatic adenocarcinoma and measured as number of deaths on a schedule of 5-10 day and at a total dose of 210 mg/kg; type: ADME, organism-based; set-up: dose 210 mg/kg; how it was run: as §1
Mus musculus [33] = test: Ratio of the median tumor weight in the treatment group over the median tumor weight in the control group on a schedule of 5-10 day and at a total dose of 270 mg/kg; type: functional; how it was run: as §5

Work on `COc1ccc(C[C@H]2NC(=O)/C=C/C[C@@H]([C@H](C)[C@@H](O)[C@@H](Cl)c3ccc(CN4CCNCC4)cc3)OC(=O)[C@H](CC(C)C)OC(=O)C(C)(C)CNC2=O)cc1Cl.Cl.Cl` yielded a Weight loss (Mus musculus [1]) of -3%, a Death (Mus musculus [2]) of 2 and a Weight loss (Mus musculus [3]) of -16%. The Death (Mus musculus [4]) was 0, the T/C (Mus musculus [5]) was 0% and the T/C (Mus musculus [6]) was 8%. It also gave a Weight loss (Mus musculus [7]) of -26%, a Death (Mus musculus [8]) of 0 and a T/C (Mus musculus [9]) of 33%. For the same compound, the IC50 (CCRF-CEM) was 0.021 nM.

In the case of `COc1ccc(C[C@H]2NC(=O)/C=C/C[C@@H]([C@H](C)[C@@H](O)[C@@H](Cl)c3cccc(C)c3)OC(=O)[C@H](CC(C)C)OC(=O)C(C)(C)CNC2=O)cc1Cl`, the Weight loss (Mus musculus [10]) is reported as 7%, the Death (Mus musculus [11]) is reported as 0 and the Weight loss (Mus musculus [12]) is reported as 12%. The T/C (Mus musculus [13]) was 0%, the T/C (Mus musculus [14]) was 46% and the Death (Mus musculus [15]) was 0. The IC50 (CCRF-CEM) was 0.3 nM.

Work on `COc1ccc(C[C@H]2NC(=O)/C=C/C[C@@H]([C@H](C)[C@@H](O)[C@@H](Cl)c3ccc(COC(=O)CN)cc3)OC(=O)[C@H](CC(C)C)OC(=O)C(C)(C)CNC2=O)cc1Cl.Cl` yielded a T/C (Mus musculus [16]) of 0%, a Weight loss (Mus musculus [17]) of -4% and a T/C (Mus musculus [18]) of 0%. It also gave a Death (Mus musculus [19]) of 0, a Weight loss (Mus musculus [20]) of -2% and a Weight loss (Mus musculus [21]) of -20%. The Death (Mus musculus [22]) was 0, the Death (Mus musculus [23]) was 3 and the T/C (Mus musculus [24]) was 0%. The IC50 (CCRF-CEM) was 0.013 nM.

Work on `COc1ccc(C[C@H]2NC(=O)/C=C/C[C@@H]([C@H](C)[C@@H](O)[C@@H](Cl)c3ccccc3)OC(=O)[C@H](CC(C)C)OC(=O)C(C)(C)CNC2=O)cc1Cl` yielded a Death (Mus musculus [25]) of 0, a Weight loss (Mus musculus [26]) of -5% and a Weight loss (Mus musculus [27]) of -5%. It also gave a T/C (Mus musculus [28]) of 0%, a Weight loss (Mus musculus [29]) of -6% and a T/C (Mus musculus [30]) of 0%. The Death (Mus musculus [31]) was 0, the Death (Mus musculus [32]) was 0 and the T/C (Mus musculus [33]) was 0%.
